Test results: ChEMBL document CHEMBL2040709, “Synthesis, antidepressant and antimicrobial activities of some novel stearic acid analogues” (2012)

Columns and labels:
Format in all cases: functional
Pseudomonas aeruginosa [1] = assay: Antibacterial activity against Pseudomonas aeruginosa at 1000 ug/ml after 24 hrs by agar disc diffusion method; details: read-out: DIZ
How it was run: (§1)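 Agar disc diffusion on nutrient agar plates surface-spread with standard inoculum ([…], 0.5 McFarland). Whatman No.1 paper discs (6 mm, dry-heat sterilised 140 °C, 1 h) were soaked in test compound at two concentrations (500 and 1000, as tabulated). DMSO-only discs and solvent/growth controls were included. Plates were inverted and incubated 24 h at 37 °C. Zones of inhibition were measured, and percentage potency was calculated per Indian Pharmacopoeia.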

Pseudomonas aeruginosa [2] = assay: Antibacterial activity against Pseudomonas aeruginosa at 500 ug/ml after 24 hrs by agar disc diffusion method; details: read-out: DIZ; how it was run: as §1
Candida albicans [3] = assay: […] at 500 ug/ml after 24 hrs by agar disc diffusion method; details: read-out: DIZ; how it was run: as §1
Escherichia coli [4] = assay: Antibacterial activity against Escherichia coli at 1000 ug/ml after 24 hrs by agar disc diffusion method; details: read-out: DIZ; how it was run: as §1
Candida albicans [5] = assay: […] at 1000 ug/ml after 24 hrs by agar disc diffusion method; details: read-out: DIZ; how it was run: as §1
Mus musculus [6] = assay: Antidepressant activity in Swiss albino mouse assessed as decrease in immobility time at 30 mg/kg, ip administered 30 mins before test measured for 4 mins of total 6 mins test by forced swim test; details: route intraperitoneal
How it was run: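 Forced swim test in inbred male Swiss albino mice (20–30 g), groups of 6, acclimatised one week. The 30 mg/kg dose was suspended in 0.5% CMC and given i.p. 30 min before the test; controls received vehicle. Mice swam singly in a glass tank with 15 cm water at 25 ± 3 °C. Immobility was timed over the last 4 min of a 6 min session. Dunnett's test was applied.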

Bacillus subtilis [7] = assay: Antibacterial activity against Bacillus subtilis at 1000 ug/ml after 24 hrs by agar disc diffusion method; details: read-out: DIZ; how it was run: as §1
Escherichia coli [8] = assay: Antibacterial activity against Escherichia coli at 500 to 1000 ug/ml after 24 hrs by agar disc diffusion method; how it was run: as §1
Bacillus subtilis [9] = assay: Antibacterial activity against Bacillus subtilis at 500 to 1000 ug/ml after 24 hrs by agar disc diffusion method; how it was run: as §1
Pseudomonas aeruginosa [10] = assay: Antibacterial activity against Pseudomonas aeruginosa at 500 to 1000 ug/ml after 24 hrs by agar disc diffusion method; how it was run: as §1
Staphylococcus aureus [11] = assay: Antibacterial activity against Staphylococcus aureus at 1000 ug/ml after 24 hrs by agar disc diffusion method; details: read-out: DIZ; how it was run: as §1
Mus musculus [12] = assay: Antidepressant activity in Swiss albino mouse assessed as increase in dopamine level in brain at 30 mg/kg, ip by HPLC analysis; details: route intraperitoneal
Bacillus subtilis [13] = assay: Antibacterial activity against Bacillus subtilis at 500 ug/ml after 24 hrs by agar disc diffusion method; details: read-out: DIZ; how it was run: as §1
Candida albicans [14] = assay: […] at 500 to 1000 ug/ml after 24 hrs by agar disc diffusion method; how it was run: as §1
Escherichia coli [15] = assay: Antibacterial activity against Escherichia coli at 500 ug/ml after 24 hrs by agar disc diffusion method; details: read-out: DIZ; how it was run: as §1
Staphylococcus aureus [16] = assay: Antibacterial activity against Staphylococcus aureus at 500 to 1000 ug/ml after 24 hrs by agar disc diffusion method; how it was run: as §1
Staphylococcus aureus [17] = assay: Antibacterial activity against Staphylococcus aureus at 500 ug/ml after 24 hrs by agar disc diffusion method; details: read-out: DIZ; how it was run: as §1

Structure (SMILES) | zone of inhibition at 1000 µg/mL (Pseudomonas aeruginosa [1]) | zone of inhibition at 500 µg/mL (Pseudomonas aeruginosa [2]) | zone of inhibition at 500 µg/mL (Candida albicans [3]) | zone of inhibition at 1000 µg/mL (Escherichia coli [4]) | zone of inhibition at 1000 µg/mL (Candida albicans [5]) | Time (Mus musculus [6]) | zone of inhibition at 1000 µg/mL (Bacillus subtilis [7]) | Activity (Escherichia coli [8]) | Activity (Bacillus subtilis [9]) | Activity (Pseudomonas aeruginosa [10]) | zone of inhibition at 1000 µg/mL (Staphylococcus aureus [11]) | Activity (Mus musculus [12]) | zone of inhibition at 500 µg/mL (Bacillus subtilis [13]) | Activity (Candida albicans [14]) | zone of inhibition at 500 µg/mL (Escherichia coli [15]) | Activity (Staphylococcus aureus [16]) | zone of inhibition at 500 µg/mL (Staphylococcus aureus [17])
CCCCCCCCCCCCCCCCCc1nnc(-c2ccccc2)n1N | 16 mm | 13 mm | 15 mm | 17 mm | 22 mm | 68.83 s | 15 mm | 93.3% | 93.3% | 59.45% | 18 mm | 0.367 ng/mg | 12 mm | 65.97% | 16 mm | 75.78% | 13 mm
CCCCCCCCCCCCCCCCCc1nnc(-c2ccccc2)o1 | 17 mm | 16 mm | 15 mm | 18 mm | 20 mm | 70 s | 16 mm | 93.3% | 75.78% | 60.95% | 21 mm | 0.25 ng/mg | 13 mm | 56.71% | 14 mm | 94.6% | 14 mm
CN(C)[C@@H]1C(O)=C(C(N)=O)C(=O)[C@@]2(O)C(O)=C3C(=O)c4c(O)cccc4[C@@](C)(O)[C@H]3C[C@@H]12 [TETRACYCLINE] | 22 mm | 16 mm |  | 23 mm |  |  | 20 mm |  |  |  | 19 mm |  | 13 mm |  | 18 mm |  | 18 mm
CCCCCCCCCCCCCCCCCc1nn2c(-c3ccccc3)nnc2s1 | 19 mm | 15 mm | 15 mm | 19 mm | 19 mm | 62.67 s | 16 mm | 84.08% | 93.88% | 93.88% | 17 mm | 1.455 ng/mg | 13 mm | 92.57% | 16 mm | 79.35% | 16 mm
CN(C)CCCN1c2ccccc2CCc2ccc(Cl)cc21 [CLOMIPRAMINE] |  |  |  |  |  | 52.97 s |  |  |  |  |  | 0.42 ng/mg |  |  |  |  | 
